Test results published in publication PMC3656605 (Nature, 2012).
pIC50: −log10 of the molar value.

Columns and labels:
[1] = tested on: HIF in IDH1 R132H immortalized human astrocytes; format: cell-based; settings: 21% oxygen, increasing amounts for 16 hours
Outline: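 Immortalized human astrocytes (passage 10) expressing wild-type or mutant IDH1 were dosed with test compound for 16 h before lysis in 50 mM Tris pH 8.0, 120 mM NaCl, 0.5% NP-40 with protease inhibitors. Extracts were run on 10% SDS-PAGE and transferred to nitrocellulose. Blots were blocked in TBS/5% milk, probed with anti-HIF1α monoclonal antibody, and detected by HRP-secondary chemiluminescence.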

Tet1 = experiment: Inhibition of Tet1, 14CO2 release, double stranded oligonucleotide substrate; format: biochemical, murine; settings: in vitro; 120 µM 2-oxo-[1-14C]glutarate
Tet2 = experiment: Inhibition of Tet2, 14CO2 release, double stranded oligonucleotide substrate; format: biochemical, murine; settings: in vitro; 120 µM 2-oxo-[1-14C]glutarate
EglN2 [2] = biological target: T1, EglN2 (Homo sapiens, UniProt Q96KS0); format: biochemical; settings: standard assay conditions, 10 μM 2-OG
T1 sequence (Q96KS0 whole entry): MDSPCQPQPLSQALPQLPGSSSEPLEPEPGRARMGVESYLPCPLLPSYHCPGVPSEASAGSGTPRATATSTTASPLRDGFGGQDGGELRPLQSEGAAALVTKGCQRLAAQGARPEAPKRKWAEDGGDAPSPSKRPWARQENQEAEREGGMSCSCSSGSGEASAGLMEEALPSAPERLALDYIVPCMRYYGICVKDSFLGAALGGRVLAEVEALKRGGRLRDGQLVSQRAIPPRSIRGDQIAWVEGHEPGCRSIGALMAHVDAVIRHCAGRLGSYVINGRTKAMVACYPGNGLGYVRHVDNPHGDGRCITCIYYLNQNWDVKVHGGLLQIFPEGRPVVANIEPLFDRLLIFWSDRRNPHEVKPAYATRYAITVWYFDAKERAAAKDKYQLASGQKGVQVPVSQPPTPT

EglN2 [3] = biological target: T1, EglN2; format: biochemical; settings: low mM concentrations, reactions lacking exogenous 2-OG
[4] = tested on: JMJD2D histone demethylase; experiment: JMJD2D histone demethylase activity; format: biochemical; settings: data not shown; for Inhibition of JMJD2D histone demethylase (in words): in vitro
FIH = experiment: Inhibition of FIH, 14CO2 release, synthetic peptide substrate; format: biochemical, human; settings: in vitro; 10 µM 2-oxo-[1-14C]glutarate
collagen P4H-I [5] = experiment: Inhibition of collagen P4H-I, 14CO2 release; format: biochemical, human; settings: in vitro; 100 µM 2-oxo-[1-14C]glutarate
EglN3 = EglN3 (Homo sapiens, UniProt Q9H6Z9); format: biochemical; settings: standard assay conditions, 10 μM 2-OG
Chain of EglN3 (Q9H6Z9 whole entry): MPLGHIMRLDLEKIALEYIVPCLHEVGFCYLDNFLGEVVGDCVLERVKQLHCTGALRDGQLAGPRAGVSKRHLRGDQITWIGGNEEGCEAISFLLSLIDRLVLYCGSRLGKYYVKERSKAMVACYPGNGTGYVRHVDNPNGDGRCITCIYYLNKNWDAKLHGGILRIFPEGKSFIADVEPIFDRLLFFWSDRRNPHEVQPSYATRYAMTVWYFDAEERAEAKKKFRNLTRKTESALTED

collagen P4H-I [6] = format: biochemical, human; settings: no exogenous 2-OG
EglN1 [7] = biological target: T2, EglN1 (Homo sapiens, UniProt Q9GZT9); format: biochemical
T2 sequence (Q9GZT9 whole entry): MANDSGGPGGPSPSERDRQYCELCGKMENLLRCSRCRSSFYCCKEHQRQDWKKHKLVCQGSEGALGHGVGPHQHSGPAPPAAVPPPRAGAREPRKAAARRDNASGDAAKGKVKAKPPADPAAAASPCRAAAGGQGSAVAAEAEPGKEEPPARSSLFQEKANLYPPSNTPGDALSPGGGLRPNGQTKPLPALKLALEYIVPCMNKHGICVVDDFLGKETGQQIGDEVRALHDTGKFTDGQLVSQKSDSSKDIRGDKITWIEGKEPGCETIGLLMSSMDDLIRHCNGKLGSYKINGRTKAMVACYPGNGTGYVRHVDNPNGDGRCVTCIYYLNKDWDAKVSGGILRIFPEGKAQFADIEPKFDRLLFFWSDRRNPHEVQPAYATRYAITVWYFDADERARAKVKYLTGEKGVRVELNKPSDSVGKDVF

EglN1 [8] = biological target: T2, EglN1; format: biochemical; remark: listed apart in the source

Row | SMILES | Resistance of R132H-expressing cells to the agent (HIF immunoblot) [1] | Inhibition of TET1 methyl cytosine hydroxylase (in words) (Tet1) | Inhibition of TET2 methyl cytosine hydroxylase (in words) (Tet2) | pIC50 (EglN2 [2]; read-out: IC50, EglN2 inhibition) | Promotion of EglN2 activity (EglN2 [3]) | Promotion of JMJD2D histone demethylase activity [4] | Inhibition of JMJD2D histone demethylase (in words) [4] | Inhibition of HIF asparaginyl hydroxylase FIH (in words) (FIH) | Inhibition of collagen prolyl 4-hydroxylases (in words) (collagen P4H-I [5]) | pIC50 (EglN3; read-out: IC50, EglN3 inhibition) | Promotion of collagen prolyl 4-hydroxylase activity (collagen P4H-I [6]) | Release of 14CO2 in EglN1 assays (EglN1 [7]; increasing amounts of R-2HG added to 10 μM 2-oxo-[1-14C]glutarate) | Prolyl hydroxylation of HIF1α by EglN1 (EglN1 [8]; increasing R-2HG with 10 μM 2-OG, concentrations as high as 100 mM) | Promotion of EglN1 activity (EglN1 [8]; low mM concentrations, reactions lacking exogenous 2-OG) | Inhibition of EglN2 (in words) (EglN2 [2]) | Inhibition of EglN3 (in words) (EglN3) | Inhibition of EglN1 (in words) (EglN1 [7]; standard assay conditions, 10 μM 2-OG)
1 | COC(=O)CNC(=O)C(=O)OC [DMOG] | relatively resistant | – | – | – | – | – | – | – | – | – | – | – | – | – | – | – | –
2 | O=C(O)CC[C@@H](O)C(=O)O [R-2HG, R-2-hydroxyglutarate] | – | inhibit | inhibit | < 2.30 | promoted | did not promote | inhibit | inhibit | inhibit | < 2.30 | did not promote | progressively decreased | without decreasing | promoted | – | – | –
3 | O=C(O)CC[C@H](O)C(=O)O [S-2HG, S-2-hydroxyglutarate] | – | inhibit | inhibit | – | – | – | inhibit | inhibit | inhibit | – | – | – | – | – | micromolar to low millimolar inhibitor | micromolar to low millimolar inhibitor | micromolar to low millimolar inhibitor
